Rows were chosen to be rich in hits. Some 3.4% of all compounds tested hit in one or more screens of this group.
TAAR1 antagonist: human TAAR1 antagonism; Q96RJ0; CHO RD-HGA16 TAAR1, Fluo-8 calcium fluorescence, antagonist; inhibition, % at 3 µM; 360,000 compounds, 1.5% hits; AID 624466;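 active = inhibition above a per-plate cutoff, the mean inhibition of test compounds on that plate plus 3 SD, cut at about 49% in these data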;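 also: 0% = DMSO plus EC80 beta-PEA response and 100% = DMSO alone without agonist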
Target sequence (Q96RJ0 whole entry, looked up): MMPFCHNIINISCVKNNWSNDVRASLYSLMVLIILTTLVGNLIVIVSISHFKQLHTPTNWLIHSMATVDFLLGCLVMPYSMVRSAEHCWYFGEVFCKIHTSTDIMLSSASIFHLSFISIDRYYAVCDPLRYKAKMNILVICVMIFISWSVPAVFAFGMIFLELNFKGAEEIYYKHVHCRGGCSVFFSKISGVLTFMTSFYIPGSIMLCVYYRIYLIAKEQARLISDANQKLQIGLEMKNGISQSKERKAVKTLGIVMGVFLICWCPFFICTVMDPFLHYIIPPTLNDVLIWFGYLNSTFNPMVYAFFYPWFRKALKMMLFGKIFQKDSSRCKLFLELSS
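Test system: hTAAR1-expressing CHO RD-HGA16 cells, Gα16-coupled; Probe or stimulus: EC80 β-phenethylamine stimulus; Compound dosing: single nominal final test compound concentration of 3 µM; Timing: 140 s kinetic read after compound, 140 s after agonist; Signal: Fluo-8 calcium-sensitive fluorescence; Measure: % inhibition of agonist calcium response; Controls: DMSO and EC80 PEA controls.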
CHRM1 PAM: positive allosteric modulators of human M1 muscarinic receptor. P11229. activation, % at 3 µM. CHO-K1 hM1, Fluo-8 calcium fluorescence, ACh EC20; 0% = ACh EC20, 100% = maximal ACh. 360,000 compounds, 0.088% hits; in the data active = activation above about 19%, passing the limit was not always enough
CHRM1 agonist: human M1 muscarinic receptor agonism. activation, % at 3 µM. 360,000 compounds, 0.33% hits. CHO-K1 hM1, Fluo-8 calcium fluorescence, agonist mode; 0% DMSO, 100% acetylcholine EC100. P11229. AID 588814;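 active = activation above the run's mean compound activation plus 3 SD, cut at about 16% in these data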;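 also: peak over basal fluorescence ratio within a 140 s kinetic read after compound addition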
TAAR1 agonist: human TAAR1 agonism; activation, % at 3 µM; Q96RJ0; CHO RD-HGA16 TAAR1, Fluo-8 calcium fluorescence; vehicle wells 0%, saturating PEA agonist 100%; 360,000 compounds, 0.99% hits;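 active = activation above the mean activation of all test compounds in the run plus 3 SD, cut at about 38% in these data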
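Benchmarks: low control DMSO, high control PEA (EC100); System: CHO RD-HGA16 cells carrying human TAAR1 plus Gα16; Detection: Fluo-8 fluorescence, 5 s baseline then 140 s kinetic read; Schedule: 17-24 h plating, Fluo-8 75 min 37 °C, 30 min RT; Read-out basis: % activation from peak over basal fluorescence ratio, DMSO-to-PEA scaled.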
M1 antag: blocks human M1 muscarinic receptor | P11229 | CHO-K1 hM1, Fluo-8 calcium fluorescence, ACh EC80 antagonist | inhibition, % at 3 µM | 360,000 compounds, 1.3% hits | AID 588852;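 active = percent inhibition above its own plate's cutoff, namely the mean of that plate's compound wells plus 3 SD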;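 also: peak over basal fluorescence ratio during 140 s after agonist addition; 0% = ACh EC80 plus DMSO and 100% = DMSO alone without agonist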
TAAR1 ag conf: human TAAR1 agonism, confirmed. shares compounds with TAAR1 agonist. CHO RD-HGA16 TAAR1, Fluo-8 calcium fluorescence; scaled: DMSO 0%, maximal phenethylamine 100%. activation, % at 3 µM. 2,400 compounds, 82% hits. AID 651783;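 active = activation above a cutoff set at the run's mean compound activation plus 3 SD, cut at about 39% in these data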
Ga16 nonsel ag: counter-screen for TAAR1 agonists: nonselective agonists in parental cells; shares compounds with TAAR1 agonist; CHO-Ga16 parental, Fluo-8 calcium fluorescence; normalized to maximal ATP response, DMSO zero; 2,400 compounds, 50% hits; activation, % at 3 µM; AID 651787;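 active = activation above the run cutoff, the mean activation over all tested wells plus 3 SD, cut at about 12% in these data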;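 also: 0% = DMSO wells and 100% = maximal ATP response on the peak over basal ratio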
TAAR1 desensitize: counter-screen for human TAAR1 agonists: agonists that desensitize TAAR1 | inhibition, % at 3 µM | shares compounds with TAAR1 agonist | 2,400 compounds, 46% hits | CHO RD-HGA16 hTAAR1, Fluo-8 calcium, beta-PEA response inhibition;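 active = inhibition above the run cutoff, the mean inhibition of all test compounds plus 3 SD, cut at about 49% in these data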;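 also: beta-PEA stimulus applied at its EC80; loss of beta-PEA calcium signal after compound pretreatment read as receptor desensitization; 0% = DMSO with beta-PEA at EC80 and 100% = DMSO alone without agonist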
Ga16 nonsel ant: nonselective Ga16 antagonism, counter-screen | shares compounds with TAAR1 agonist | CHO-Ga16 ATP-induced calcium, Fluo-8 fluorescence | inhibition, % at 3 µM | 2,400 compounds, 39% hits | AID 651952;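 active = inhibition above the plate's mean compound inhibition plus 3 SD, computed per plate, cut at about 22% in these data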;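 also: 0% = EC80 ATP with DMSO and 100% = DMSO wells without ATP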
The depositor's hits bear a star; . = not tested or not shown.

SMILES	TAAR1 antagonist	CHRM1 PAM	CHRM1 agonist	TAAR1 agonist	M1 antag	TAAR1 ag conf	Ga16 nonsel ag	TAAR1 desensitize	Ga16 nonsel ant
Cc1cc(/C=N/n2cnnc2)c(C)n1-c1ccc2c(c1)OCO2	-8	9	-6	21	-7	.	.	.	.
N#C/C(=C/c1ccc(N2CCCCC2)o1)C(=O)Nc1ccc(Cl)cc1	109*	-32	102*	312*	68*	127*	166*	96*	92*
COC(=O)c1cccc(-n2c(C)cc(O)cc2=O)c1	-3	.	.	1	.	.	.	.	.
O=c1[nH]c2ccc(NC(=S)Nc3ccc(Cl)cc3)cc2[nH]1	8	0	0	53*	1	58*	11	34	29*
COc1ccc(N(C)S(=O)(=O)c2cccc(C(=O)Nc3nc(C)cs3)c2)cc1	37	-2	-3	14	5	.	.	.	.
Cc1ccc(Cl)cc1-c1cc(C(=O)NCC2CCCCC2)[nH]n1	-2	-6	0	1	-5	.	.	.	.
COc1ccc(Cc2nnc(NC(=O)CSc3ccccc3)s2)cc1	50*	8	8	49*	-5	8	0	3	7
CCN1C(=O)/C(=C/c2ccc(OCc3ccc(C(=O)O)cc3)c(Cl)c2)NC1=S	96*	-5	13	100*	16	32	36*	76*	68*
COc1ccc(CNC(=O)C(c2ccco2)N(C(=O)Cc2cccs2)c2cccnc2)cc1 (stereo unspecified)	16	4	-7	15	6	.	.	.	.
CCCCc1c(-c2ccccc2OC)ncn1C(C)c1ccccc1 (stereo unspecified)	0	.	.	4	.	.	.	.	.
CCc1ccc(/C=N/NC(=O)c2nnn(-c3nonc3N)c2C(C)C)cc1	80*	24	33*	133*	-2	134*	101*	96*	59*
Cc1ccc(C(C)NC(=O)c2cc3cc(Br)ccc3oc2=N)cc1 (stereo unspecified)	-24	14	-2	1	-24	.	.	.	.
Cc1nnc(NC(=O)c2sc3nc(-c4cccs4)cc(C(F)(F)F)c3c2N)s1	89*	-23	52*	78*	39*	62*	77*	80*	80*
CC1(C(=O)Nc2ccc3c(c2)OCCO3)CCC(=O)N1CCc1c[nH]c2ccccc12 (stereo unspecified)	-1	-1	-5	2	6	.	.	.	.
C=CCN1C(=O)c2[nH]nc(-c3ccccc3)c2C1c1ccc(C)cc1 (stereo unspecified)	-25	.	.	7	.	.	.	.	.
O=C(Cc1ccccc1)NNC(=O)Nc1cccc(Cl)c1	-12	6	1	1	-22	.	.	.	.
O=[N+]([O-])c1ccc(N/N=C/c2c[nH]c3ccccc23)c(S(=O)(=O)Nc2ccc(Cl)cc2)c1	0	4	-2	20	-2	.	.	.	.
CC(C)c1ccc(CN2CCC(C)(Oc3ccc(Cl)cc3)C2)cc1 (stereo unspecified)	-4	6	-6	0	-9	.	.	.	.
Cc1ccc(S(=O)(=O)NC(=O)NCCc2ccccc2)cc1	18	11	-7	71*	-3	81*	0	37	13
CCN(CCn1cccn1)C(=O)CC1C(=O)NCCN1CCc1ccccc1 (stereo unspecified)	30	2	-3	78*	-1	93*	2	82*	2
CCCc1c(Cc2cccc(F)c2)ncn1CCc1ccccc1OC	35	.	.	50*	.	79*	14*	61*	20
CN1CCS/C1=C/C=C1/SC(=S)N(Cc2ccccc2)C1=O	12	-8	12	36	25	.	.	.	.
Cc1cc(C)c(NC(=O)C2C(=O)Nc3ccccc3C(=O)N2C(C)(C)C)c(C)c1 (stereo unspecified)	-9	.	.	5	.	.	.	.	.
COc1ccc([C@H]2CC(=O)C=C(c3ccccc3-c3ccccc3)C2)cc1	-7	-5	-3	12	7	.	.	.	.
CC(C(=O)Nc1ccc2c(c1)OCCO2)c1ccc([N+](=O)[O-])cc1 (stereo unspecified)	76*	-2	42*	128*	6	123*	85*	78*	40*
SMILES	TAAR1 antagonist	CHRM1 PAM	CHRM1 agonist	TAAR1 agonist	M1 antag	TAAR1 ag conf	Ga16 nonsel ag	TAAR1 desensitize	Ga16 nonsel ant
Cc1ccc(C)c(NC(=O)C(Sc2ncnc3ccccc23)c2ccccc2)c1 (stereo unspecified)	.	0	-4	.	0	.	.	.	.
CC(CCc1ccccc1)NCC#N (stereo unspecified)	-15	-1	3	53*	-6	51*	0	8	6
CCOC(=O)C1CCCN(S(=O)(=O)c2ccc(NC(C)=O)cc2)C1 (stereo unspecified)	-2	7	-4	7	0	.	.	.	.
Cc1cc(C(=O)CN2C(=O)C(=O)N(Cc3ccco3)C2=O)c(C)n1CCc1ccc(F)cc1	7	-1	-3	48*	0	88*	9	43	12
c1ccc(Nc2ccc(NCCc3c[nH]c4ccccc34)cc2)cc1	5	.	.	6	.	.	.	.	.
O=C(CCn1c(=S)[nH]c2cc3c(cc2c1=O)OCO3)NCCc1ccccc1Cl	41	22	1	74*	-22	92*	2	78*	7
CC1CC(C)CN(CC(=O)N2CCCc3c2c(=O)oc2ccc(OCc4ccccc4)cc32)C1 (stereo unspecified)	-7	-9	-6	7	1	.	.	.	.
Cc1ccc(-c2c(C(=O)N/N=C/c3ccsc3)nnn2-c2nonc2N)cc1	50*	1	41*	133*	-1	125*	90*	72*	34*
COCCN(C(=O)Cc1cccs1)C(C(=O)NCc1ccc(OC)cc1)c1ccc(OC)cc1 (stereo unspecified)	-1	-2	-2	9	7	.	.	.	.
COC(=O)c1cc2c(c3c4cc(OC)ccc4n(S(=O)(=O)c4ccccc4)c13)C(=O)N(Cc1ccc(C(F)(F)F)cc1)C2	8	.	.	-2	.	.	.	.	.
Cc1cc(S(=O)(=O)Nc2cccc(Cl)c2)c(C)s1	12	10	-13	40*	-6	60*	10	17	12

Screening data from PubChem.
